Source: ChEMBL document CHEMBL3393047, “Pyridine and pyridinone-based factor XIa inhibitors” (Bioorg Med Chem Lett, 2015)

Legend:
[1] = target: Coagulation factor XI (Homo sapiens, UniProt P03951); experiment: Inhibition of human coagulation factor 11a after 10 to 120 mins
[2] = target: Trypsin (Homo sapiens, UniProt P07477+P07478+P35030); experiment: Inhibition of human trypsin; assay type: protein assay
In short: (§1)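 Ki determined against purified human enzymes (selectivity panel of serine proteases).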

[3] = target: Tissue-type plasminogen activator (Homo sapiens, UniProt P00750); experiment: Inhibition of human TPA; in short: as §1
[4] = target: Coagulation factor IX (Homo sapiens, UniProt P00740); experiment: Inhibition of human coagulation factor 9a; in short: as §1
[5] = target: Plasminogen (Homo sapiens, UniProt P00747); experiment: Inhibition of human plasmin; in short: as §1
[6] = target: Coagulation factor X (Homo sapiens, UniProt P00742); experiment: Inhibition of human coagulation factor 10a; in short: as §1
[7] = system: Plasma; experiment: Anticoagulant activity in human plasma assessed as concentration required to double the activated partial thromboplastin time; assay type: functional
In short: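 In vitro clotting assay run in human plasma; activity read out as the activated partial thromboplastin time, and the value reported as EC2x, the concentration that doubles aPTT.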

[8] = target: Prothrombin (Homo sapiens, UniProt P00734); experiment: Inhibition of human thrombin; in short: as §1
[9] = target: Urokinase-type plasminogen activator (Homo sapiens, UniProt P00749); experiment: Inhibition of human urokinase; in short: as §1
[10] = target: T1, Coagulation factor VII (Homo sapiens, UniProt P08709); experiment: Inhibition of human coagulation factor 7a; in short: as §1
T1 sequence (P08709 whole entry): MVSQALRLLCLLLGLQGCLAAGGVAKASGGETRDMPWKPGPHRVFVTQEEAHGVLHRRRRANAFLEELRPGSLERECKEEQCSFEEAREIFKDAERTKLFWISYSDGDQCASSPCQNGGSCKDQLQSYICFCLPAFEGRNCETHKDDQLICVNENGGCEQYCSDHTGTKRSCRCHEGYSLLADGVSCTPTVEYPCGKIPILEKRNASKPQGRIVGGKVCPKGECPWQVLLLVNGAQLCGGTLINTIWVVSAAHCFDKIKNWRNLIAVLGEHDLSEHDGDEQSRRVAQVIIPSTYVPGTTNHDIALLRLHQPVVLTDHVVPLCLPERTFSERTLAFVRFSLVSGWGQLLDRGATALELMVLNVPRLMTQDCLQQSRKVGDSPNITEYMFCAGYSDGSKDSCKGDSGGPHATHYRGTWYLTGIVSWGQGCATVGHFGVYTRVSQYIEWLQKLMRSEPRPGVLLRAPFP

[11] = target: Plasma kallikrein (Homo sapiens, UniProt P03952); experiment: Inhibition of human plasma kallikrein; in short: as §1
[12] = target: Vitamin K-dependent protein C (Homo sapiens, UniProt P04070); experiment: Inhibition of human activated protein C; in short: as §1
[13] = Inhibition of human chymotrypsin; in short: as §1

Coagulation factor XI, sequence (P03951 19-387 limits assumed): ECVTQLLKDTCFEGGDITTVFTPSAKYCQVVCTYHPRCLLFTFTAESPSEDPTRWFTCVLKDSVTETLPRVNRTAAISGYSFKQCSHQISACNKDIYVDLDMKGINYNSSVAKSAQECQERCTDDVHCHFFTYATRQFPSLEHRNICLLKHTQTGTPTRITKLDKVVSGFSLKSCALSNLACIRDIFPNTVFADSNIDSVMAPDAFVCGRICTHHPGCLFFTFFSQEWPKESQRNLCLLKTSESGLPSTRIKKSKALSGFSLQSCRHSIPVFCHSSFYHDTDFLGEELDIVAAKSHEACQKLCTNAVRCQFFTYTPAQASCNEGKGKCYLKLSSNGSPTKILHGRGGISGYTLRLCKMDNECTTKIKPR
Coagulation factor XI, sequence (P03951 388-625 limits assumed): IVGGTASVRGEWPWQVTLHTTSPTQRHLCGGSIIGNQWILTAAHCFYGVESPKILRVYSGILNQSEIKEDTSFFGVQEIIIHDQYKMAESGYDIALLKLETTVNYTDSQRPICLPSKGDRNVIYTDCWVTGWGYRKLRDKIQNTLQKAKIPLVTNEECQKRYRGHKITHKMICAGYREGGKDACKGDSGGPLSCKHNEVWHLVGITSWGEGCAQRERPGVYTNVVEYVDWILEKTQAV
Plasma kallikrein, sequence (P03952 20-390 limits assumed): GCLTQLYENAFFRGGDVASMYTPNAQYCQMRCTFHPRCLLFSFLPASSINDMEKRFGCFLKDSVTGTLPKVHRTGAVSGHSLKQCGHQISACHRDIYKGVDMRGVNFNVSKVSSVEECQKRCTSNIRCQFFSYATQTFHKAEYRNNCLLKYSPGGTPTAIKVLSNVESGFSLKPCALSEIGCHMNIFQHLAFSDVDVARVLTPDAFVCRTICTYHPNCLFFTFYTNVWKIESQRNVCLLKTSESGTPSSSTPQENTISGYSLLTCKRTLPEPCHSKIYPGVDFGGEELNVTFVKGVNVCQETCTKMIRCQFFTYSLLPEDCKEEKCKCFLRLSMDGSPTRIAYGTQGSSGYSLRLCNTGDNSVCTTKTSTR
Plasma kallikrein, sequence (P03952 391-638 limits assumed): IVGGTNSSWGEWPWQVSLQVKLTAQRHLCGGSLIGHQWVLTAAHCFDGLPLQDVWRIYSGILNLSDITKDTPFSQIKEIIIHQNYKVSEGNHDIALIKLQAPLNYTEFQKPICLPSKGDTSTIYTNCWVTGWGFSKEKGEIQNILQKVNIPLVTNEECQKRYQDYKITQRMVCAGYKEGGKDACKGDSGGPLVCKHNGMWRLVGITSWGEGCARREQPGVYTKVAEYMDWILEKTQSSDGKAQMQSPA
Coagulation factor X, sequence (P00742 41-179 limits assumed): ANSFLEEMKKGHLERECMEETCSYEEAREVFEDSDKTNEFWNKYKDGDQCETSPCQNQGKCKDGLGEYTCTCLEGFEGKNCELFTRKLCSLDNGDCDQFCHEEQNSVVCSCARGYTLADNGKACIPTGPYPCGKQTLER
Coagulation factor X, sequence (P00742 235-488 limits assumed): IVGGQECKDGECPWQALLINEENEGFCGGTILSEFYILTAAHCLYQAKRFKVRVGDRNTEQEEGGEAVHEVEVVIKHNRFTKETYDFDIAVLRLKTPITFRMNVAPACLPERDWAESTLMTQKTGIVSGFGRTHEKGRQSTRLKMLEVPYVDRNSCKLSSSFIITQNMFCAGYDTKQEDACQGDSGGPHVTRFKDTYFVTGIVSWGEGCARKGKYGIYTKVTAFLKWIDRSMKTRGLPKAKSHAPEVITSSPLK
Tissue-type plasminogen activator, sequence (P00750 whole entry): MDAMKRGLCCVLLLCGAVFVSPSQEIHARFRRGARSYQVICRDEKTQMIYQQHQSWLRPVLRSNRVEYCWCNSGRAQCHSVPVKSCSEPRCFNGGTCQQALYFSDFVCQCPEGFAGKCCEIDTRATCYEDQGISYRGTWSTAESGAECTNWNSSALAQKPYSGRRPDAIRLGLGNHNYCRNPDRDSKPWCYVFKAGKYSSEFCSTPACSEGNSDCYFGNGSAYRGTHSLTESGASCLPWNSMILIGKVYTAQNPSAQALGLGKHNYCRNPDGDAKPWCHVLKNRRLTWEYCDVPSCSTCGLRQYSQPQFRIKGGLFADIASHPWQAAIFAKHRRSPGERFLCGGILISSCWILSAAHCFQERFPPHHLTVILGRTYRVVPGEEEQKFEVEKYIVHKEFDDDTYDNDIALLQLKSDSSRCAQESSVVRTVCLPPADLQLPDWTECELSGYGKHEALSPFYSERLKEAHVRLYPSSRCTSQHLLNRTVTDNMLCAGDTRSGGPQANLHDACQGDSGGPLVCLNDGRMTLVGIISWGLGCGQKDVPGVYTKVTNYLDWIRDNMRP
Vitamin K-dependent protein C, sequence (P04070 43-197 limits assumed): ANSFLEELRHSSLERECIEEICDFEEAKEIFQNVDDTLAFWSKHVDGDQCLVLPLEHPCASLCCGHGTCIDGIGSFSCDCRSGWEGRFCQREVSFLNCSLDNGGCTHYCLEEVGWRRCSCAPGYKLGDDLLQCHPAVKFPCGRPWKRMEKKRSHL
Vitamin K-dependent protein C, sequence (P04070 212-461 limits assumed): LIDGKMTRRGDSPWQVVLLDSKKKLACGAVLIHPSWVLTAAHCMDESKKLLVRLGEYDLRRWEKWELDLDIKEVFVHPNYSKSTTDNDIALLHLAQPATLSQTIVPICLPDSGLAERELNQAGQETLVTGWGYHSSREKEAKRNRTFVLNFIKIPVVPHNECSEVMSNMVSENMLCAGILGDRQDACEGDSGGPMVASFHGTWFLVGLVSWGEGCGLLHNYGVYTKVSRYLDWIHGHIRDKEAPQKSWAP
Plasminogen, sequence (P00747 97-580 limits assumed): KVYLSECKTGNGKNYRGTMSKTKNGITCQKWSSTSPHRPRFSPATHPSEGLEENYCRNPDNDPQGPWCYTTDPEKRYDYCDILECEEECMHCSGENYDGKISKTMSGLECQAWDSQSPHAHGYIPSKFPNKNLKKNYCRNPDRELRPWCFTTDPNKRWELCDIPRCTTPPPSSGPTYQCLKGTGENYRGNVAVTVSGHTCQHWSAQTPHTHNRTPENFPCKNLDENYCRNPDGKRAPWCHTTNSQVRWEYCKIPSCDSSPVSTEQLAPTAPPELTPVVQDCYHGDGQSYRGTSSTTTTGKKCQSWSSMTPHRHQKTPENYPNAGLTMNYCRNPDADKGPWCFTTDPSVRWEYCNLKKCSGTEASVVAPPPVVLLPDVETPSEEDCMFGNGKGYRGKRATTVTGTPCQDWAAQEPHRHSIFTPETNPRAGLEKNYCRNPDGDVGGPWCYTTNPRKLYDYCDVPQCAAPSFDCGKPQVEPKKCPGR
Plasminogen, sequence (P00747 581-810 limits assumed): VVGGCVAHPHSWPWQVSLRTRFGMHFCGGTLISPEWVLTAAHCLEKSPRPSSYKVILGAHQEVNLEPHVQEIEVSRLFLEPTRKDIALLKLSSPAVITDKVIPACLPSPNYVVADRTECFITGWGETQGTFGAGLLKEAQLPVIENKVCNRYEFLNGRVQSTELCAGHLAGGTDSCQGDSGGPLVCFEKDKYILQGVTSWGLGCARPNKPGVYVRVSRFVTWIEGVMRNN
Coagulation factor IX, sequence (P00740 47-191 limits assumed): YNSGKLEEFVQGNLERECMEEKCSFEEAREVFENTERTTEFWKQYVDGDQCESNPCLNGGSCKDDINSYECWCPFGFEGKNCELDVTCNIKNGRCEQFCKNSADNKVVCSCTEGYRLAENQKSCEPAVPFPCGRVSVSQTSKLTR
Coagulation factor IX, sequence (P00740 227-461 limits assumed): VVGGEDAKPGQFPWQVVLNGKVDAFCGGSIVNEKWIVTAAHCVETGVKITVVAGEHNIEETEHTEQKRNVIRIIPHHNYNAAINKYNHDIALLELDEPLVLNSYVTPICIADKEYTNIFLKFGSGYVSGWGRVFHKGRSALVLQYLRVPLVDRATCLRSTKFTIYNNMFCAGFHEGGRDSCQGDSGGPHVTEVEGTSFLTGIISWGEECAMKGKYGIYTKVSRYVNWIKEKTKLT

| Ki [1] [nM] | Structure (SMILES) | further results |
| --- | --- | --- |
| 206 | NC[C@H]1CC[C@H](C(=O)NC(Cc2ccccc2)c2cc(-c3ccccc3)cc(Cl)n2)CC1 (mixture of isomers) |  |
| 949 | COc1cc(-c2ccccc2)cc(C(Cc2ccccc2)NC(=O)[C@H]2CC[C@H](CN)CC2)n1 (mixture of isomers) |  |
| 1060 | NC[C@H]1CC[C@H](C(=O)NC(Cc2ccccc2)c2cc(-c3ccccc3)c[n+]([O-])c2)CC1 (mixture of isomers) |  |
| 377 | NC[C@H]1CC[C@H](C(=O)NC(Cc2ccccc2)c2cc(-c3ccccc3)ccn2)CC1 (mixture of isomers) |  |
| 30200 | NC[C@H]1CC[C@H](C(=O)NC(Cc2ccccc2)c2cccc(-c3ccccc3)n2)CC1 (mixture of isomers) |  |
| 227 | NC[C@H]1CC[C@H](C(=O)NC(Cc2ccccc2)c2cc(-c3ccccc3)cc(N)n2)CC1 (mixture of isomers) |  |
| 113 | NC[C@H]1CC[C@H](C(=O)NC(Cc2ccccc2)c2cc(-c3ccccc3)cc(O)n2)CC1 (mixture of isomers) |  |
| 860 | CNc1cc(-c2ccccc2)cc(C(Cc2ccccc2)NC(=O)[C@H]2CC[C@H](CN)CC2)n1 (mixture of isomers) |  |
| 936 | NC[C@H]1CC[C@H](C(=O)NC(Cc2ccccc2)c2cccc(-c3ccccc3)c2)CC1 (mixture of isomers) |  |
| 330 | NC[C@H]1CC[C@H](C(=O)NC(Cc2ccccc2)c2cncc(-c3ccccc3)c2)CC1 (mixture of isomers) |  |
| 320 | NC[C@H]1CC[C@H](C(=O)NC(Cc2ccccc2)c2ccnc(-c3ccccc3)c2)CC1 (mixture of isomers) |  |
| 331 | NC[C@H]1CC[C@H](C(=O)NC(Cc2ccccc2)c2cc(-c3ccccc3)ncn2)CC1 (mixture of isomers) |  |
| 1690 | NC[C@H]1CC[C@H](C(=O)NC(Cc2ccccc2)c2cc(-c3ccccc3)cc[n+]2[O-])CC1 (mixture of isomers) |  |
| 2530 | NC[C@H]1CC[C@H](C(=O)NC(Cc2ccccc2)c2cc[n+]([O-])c(-c3ccccc3)c2)CC1 (mixture of isomers) |  |
| 433 | NC[C@H]1CC[C@H](C(=O)NC(Cc2ccccc2)c2cc(-c3ccccc3)c(F)cn2)CC1 (mixture of isomers) |  |

Second part, the molecule before the results:

| Structure (SMILES) | Ki [1] [nM] | further results |
| --- | --- | --- |
| NC[C@H]1CC[C@H](C(=O)N[C@@H](Cc2ccccc2)c2nc(-c3ccccc3)c(Cl)[nH]2)CC1 | 12 |  |
| NC[C@H]1CC[C@H](C(=O)N[C@@H](Cc2ccccc2)c2cc(-c3ccc4c(N)n[nH]c4c3)ccn2)CC1 | 8.4 | Ki [2]: 64 nM; Ki [3]: > 21900 nM; Ki [4]: > 34900 nM; Ki [5]: > 22100 nM; Ki [6]: > 9000 nM; 2aPTT [7]: 4.5 µM; Ki [8]: > 12600 nM; Ki [9]: > 14100 nM; Ki [10]: > 10900 nM; Ki [11]: 24 nM; Ki [12]: > 21400 nM; Ki [13]: > 20800 nM |
| NC[C@H]1CC[C@H](C(=O)N[C@@H](Cc2ccccc2)c2nc(-c3ccc4c(N)n[nH]c4c3)c[nH]2)CC1 | 3.2 | 2aPTT [7]: 3 µM |
| Cn1c(C(Cc2ccccc2)NC(=O)[C@H]2CC[C@H](CN)CC2)cc(-c2ccccc2)cc1=O (mixture of isomers) | 479 |  |
| NC[C@H]1CC[C@H](C(=O)N[C@H](Cc2ccccc2)c2cc(-c3ccc4c(N)n[nH]c4c3)ccn2)CC1 | 1070 |  |
| NC[C@H]1CC[C@H](C(=O)NC(Cc2ccccc2)c2cccc(-c3ccc4c(N)n[nH]c4c3)c2)CC1 (mixture of isomers) | 42 | 2aPTT [7]: >40 µM |
| NC[C@H]1CC[C@H](C(=O)N[C@@H](Cc2ccccc2)c2cccc(-c3ccc4c(N)n[nH]c4c3)c2)CC1 | 21 | 2aPTT [7]: 37 µM |
| NC[C@H]1CC[C@H](C(=O)NC(Cc2ccccc2)c2cc(-c3ccc4c(N)n[nH]c4c3)cc(=O)[nH]2)CC1 (mixture of isomers) | 3.7 | 2aPTT [7]: 2.5 µM |
| NC[C@H]1CC[C@H](C(=O)N[C@H](Cc2ccccc2)c2cccc(-c3ccc4c(N)n[nH]c4c3)c2)CC1 | 6160 |  |
| NC[C@H]1CC[C@H](C(=O)NC(Cc2ccccc2)c2cc(-c3ccc4c(N)n[nH]c4c3)ccn2)CC1 (mixture of isomers) | 13 | 2aPTT [7]: 6 µM |
| NC[C@H]1CC[C@H](C(=O)N[C@@H](Cc2ccccc2)c2nccc(-c3ccccc3)n2)CC1 | 11400 |  |
